Measurements from ChEMBL document CHEMBL5030531, “Synthetic Glycolipids as Molecular Vaccine Adjuvants: Mechanism of Action in Human Cells and In Vivo Activity” (J Med Chem, 2021).
Activity calls are given as the source filed them.

Assays:
[1] = biological target: Myeloid differentiation primary response protein MyD88 (Homo sapiens) (UniProt Q99836); assay: Activation of MyD88 dependent pathway in human THP-1 derived macrophages assessed as increase in NF-kappaB p65 phosphorylation at 10 uM measured after 1 hr by immunoblotting analysis; format: tissue-based; conditions: Macrophage, filed as activator
Outline: (§1)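 PMA-differentiated THP-1 macrophages treated with compound at 10 μM (S-LPS 100 ng/mL, MPLA 1 μg/mL as references) and harvested at set times. RIPA lysates with protease/phosphatase inhibitors separated by SDS-PAGE, transferred to PVDF and probed for phospho-p65 (Ser536) and phospho-p38 (Thr180/Tyr182) with β-actin as loading control. Detection by chemiluminescence, densitometry; representative of at least two experiments.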

[2] = biological target: NACHT, LRR and PYD domains-containing protein 3 (Homo sapiens) (UniProt Q96P20); assay: Activation of NLRP3 inflammasome in human THP-1 derived macrophages assessed as increase in IL-1beta maturation and release at 20 uM measured after 6 hrs by ELISA; format: tissue-based; conditions: Macrophage, filed as activator
Outline: (§2)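 After 6 h of compound at 20 μM, differentiated THP-1 macrophage lysates were immunoblotted for pro-caspase-1 and pro-IL-1β. Methanol/chloroform-precipitated supernatants were probed for cleaved caspase-1 and cleaved IL-1β (Asp116), with chemiluminescent detection. Released IL-1β was also measured by ELISA.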

Macrophage [3] = assay: Inhibition of IL-1beta release in human THP-1 derived macrophages pretreated with NLRP3 inhibitor MCC950 for 1 hr followed by compound addition and measured after 6 hrs by ELISA and immunoblotting analysis; format: functional, tissue-based
Outline: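 Differentiated THP-1 macrophages preincubated 1 h with MCC950 at 0.01, 0.1, 1 and 10 μM. Cells were then stimulated 6 h with compound at 20 μM or with S-LPS at 100 ng/mL. Secreted IL-1β measured by ELISA and by immunoblot of supernatants.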

[4] = biological target: Myeloid differentiation primary response protein MyD88 (Homo sapiens) (UniProt Q99836); assay: Activation of MyD88 dependent pathway in human THP-1 derived macrophages assessed as increase in MAPK p38 phosphorylation at 10 uM measured after 1 hr by immunoblotting analysis; format: tissue-based; conditions: Macrophage, filed as activator; outline: as §1
Macrophage [5] = assay: Induction of IL-1beta production in human THP-1 derived macrophages assessed as secretion of IL-1beta mature form in supernatant at 20 uM measured up to 18 hrs by ELISA; format: functional, tissue-based; conditions: time hrs <=18
Outline: (§3)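 Differentiated THP-1 macrophages treated with compound at 20 μM (S-LPS, R-LPS 100 ng/mL; MPLA 1 μg/mL) for 3, 6 and 18 h. IL-1β measured by ELISA in both cell lysates and supernatants; n = 3, one-way ANOVA versus untreated.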

Macrophage [6] = assay: Activation of TRIF dependent pathway in human THP-1 derived macrophages assessed as increase in IFNbeta mRNA expression by measuring fold increase measured 2 hrs post treatment by real-time PCR relative to control; conditions: filed as activator
Macrophage [7] = assay: Activation of TRIF dependent pathway in human THP-1 derived macrophages assessed as increase in RSAD2 expression measured after 6 hrs; format: tissue-based; conditions: filed as activator
Outline: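 RSAD2 mRNA in differentiated THP-1 macrophages after compound at 10 μM, measured by RT-qPCR (annealing 60 °C) with β-actin housekeeping gene. Expressed as ΔΔCt fold change versus untreated cells; n = 3, Wilcoxon test.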

[8] = biological target: T1, Toll-like receptor 4/MD-2 (Homo sapiens) (UniProt O00206+Q9Y6Y9); assay: Binding affinity to NTA sensor chip immobilized recombinant human TLR4/MD2 assessed as maximum response by surface plasmon resonance analysis; format: protein-complex assay; conditions: filed as agonist
Outline: (§4)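 Recombinant human TLR4/MD2 complex (20 μg/mL in 10 mM sodium acetate pH 4.0) amine-coupled to NTA chip after NiCl2 and EDC/NHS activation, ethanolamine-blocked. Analytes sonicated 15 min and diluted in PBS-P+ with 5% DMSO, injected over the series 4.34–69.50 μM or 5.34–85.50 μM. Regeneration 50 mM NaOH. Kinetics fitted to 1:1 model after solvent correction.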

[9] = biological target: T1, Toll-like receptor 4/MD-2 (Homo sapiens); assay: Binding affinity to NTA sensor chip immobilized recombinant human TLR4/MD2 assessed as association rate constant by surface plasmon resonance analysis; format: protein-complex assay; conditions: filed as agonist; outline: as §4
[10] = biological target: NACHT, LRR and PYD domains-containing protein 3 (Homo sapiens) (UniProt Q96P20); assay: Activation of NLRP3 inflammasome in human THP-1 derived macrophages assessed as increase in caspase-1 cleavage at 20 uM by immunoblotting analysis; format: tissue-based; conditions: Macrophage, filed as activator; outline: as §2
Macrophage [11] = assay: Induction of IL-1beta production in human THP-1 derived macrophages assessed as accumulation of IL-1beta precursor in cell lysates at 20 uM measured up to 18 hrs by ELISA; format: functional, subcellular; conditions: time hrs <=18; outline: as §3
[12] = biological target: Myeloid differentiation primary response protein MyD88 (Homo sapiens) (UniProt Q99836); assay: Activation of MyD88 dependent pathway in human THP-1 derived macrophages assessed as increase in IL-6 secretion at 10 to 25 uM measured after 18 hrs by ELISA; conditions: Macrophage, filed as activator, dose 10-25 µM
Outline: (§5)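 THP-1 cells differentiated with PMA 25 ng/mL for 72 h, then rested 24 h in fresh medium before stimulation with compound (range 0.1–1 to 10–25 μM) in RPMI/10% FBS for 18 h. S-LPS and MPLA used as references. TNFα, IL-1β, IL-6 in supernatants quantified by sandwich ELISA at 450 nm (570 nm correction).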

[13] = Toxicity in C57BL/6 […] assessed as state of alertness at 10 ug observed daily for 7 days; conditions: mouse, in vivo, 168 h; dose 10 µg, time 7 day
Outline: (§6)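 Six-week-old female C57BL/6 mice were injected subcutaneously in the flank with 10 μg adjuvant in 50 μL PBS. Mice were monitored and weighed daily for 7 days, with injection-site response and alertness noted. Group size is n = 3 per treatment in the methods and n = 4 in the figure legend.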

[14] = biological target: Toll-like receptor 2 (Homo sapiens) (UniProt O60603); assay: Agonist activity human TLR2 in PAM2CSK4 stimulated HEK-Blue hTLR2 cells at 0.1 to 25 uM incubated for 18 hrs by QUANTI-blue assay; format: cell-based; conditions: dose 0.1-25 µM
Outline: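 HEK-Blue hTLR2 cells exposed 18 h to compound (0.1–25 μM); SEAP in supernatant by QUANTI-Blue at OD 630 nm. Values normalized to PAM2CSK4 (10 ng/mL, 18 h) and expressed as mean percentage of three independent experiments.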

Mus musculus [15] = assay: Immuno-adjuvant activity in C57BL/6 mouse assessed as increase in levels of anti-ova total IgG in sera at 10 ug administered subcutaneously on day 1 and as booster dose on day 22 in presence of ovalbumin and […] by ELISA; format: functional, organism-based; conditions: dose 10.0 µg
Outline: (§7)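 Female C57BL/6 mice (n = 8) given 50 μL s.c. in the flank of 500 μg endotoxin-depleted OVA mixed with 10 μg adjuvant in PBS. Booster on opposite flank day 22; OVA-only control group. Tail-vein sera taken days 21 and 41, serially diluted 1:100–1:12 800 and assayed by ELISA on OVA-coated plates (4 μg/mL). Detection with HRP anti-mouse IgG, TMB, A450.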

[16] = biological target: Myeloid differentiation primary response protein MyD88 (Homo sapiens) (UniProt Q99836); assay: Activation of MyD88 dependent pathway in human THP-1 derived macrophages assessed as increase in TNF alpha secretion at 10 to 25 uM measured after 18 hrs by ELISA; conditions: Macrophage, filed as activator, dose 10-25 µM; outline: as §5
Macrophage [17] = assay: Activation of TRIF dependent pathway in human THP-1 derived macrophages assessed as increase in IRF3 phosphorylation at 10 uM measured up to 3 hrs by immunoblotting analysis; format: tissue-based; conditions: filed as activator, time hrs <=3
Outline: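 Differentiated THP-1 macrophages exposed to compound at 10 μM, alongside S-LPS and R-LPS (100 ng/mL each) and MPLA (1 μg/mL), and collected over a time course. Lysates were immunoblotted for phospho-IRF3 (Ser386) with β-actin as loading control and detected by chemiluminescence.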

[18] = biological target: T1, Toll-like receptor 4/MD-2 (Homo sapiens); assay: Binding affinity to NTA sensor chip immobilized recombinant human TLR4/MD2 assessed as dissociation rate kinetics by surface plasmon resonance analysis; format: protein-complex assay; conditions: filed as agonist; outline: as §4
[19] = biological target: Myeloid differentiation primary response protein MyD88 (Homo sapiens) (UniProt Q99836); assay: Activation of MyD88 dependent pathway in human THP-1 derived macrophages assessed as increase in IL-1 beta secretion at 10 to 25 uM measured after 18 hrs by ELISA; conditions: Macrophage, filed as activator, dose 10-25 µM; outline: as §5
[20] = biological target: Nuclear factor NF-kappa-B complex (Homo sapiens) (UniProt Q00653+P19838+Q04206); assay: Activation of NF-kappaB in LPS-stimulated HEK-Blue hTLR4 cells assessed as increase in release of SEAP reporter protein level incubated for 18 hrs by QUANTI-blue assay; format: cell-based; conditions: filed as activator
Outline: (§8)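 HEK-Blue hTLR4 cells (HEK293 with CD14, TLR4, MD-2 and NF-κB/AP-1-driven SEAP) in DMEM/10% FBS, seeded overnight (37 °C, 5% CO2), washed, then exposed to compound 0.1–25 μM in fresh medium for 18 h. SEAP in supernatant read with QUANTI-Blue substrate (0.5–4 h, RT) at OD 630 nm. Normalized to 100 ng/mL S. minnesota smooth LPS; mean percentage of three independent experiments.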

[21] = biological target: Toll-like receptor 4 (Homo sapiens) (UniProt O00206); assay: Antagonist activity at human TLR4 in LPS-stimulated HEK-Blue hTLR4 cells assessed as inhibition of LPS-induced SEAP production at 0.1 to 25 uM incubated for 18 hrs by QUANTI-blue assay; conditions: dose 0.1-25 µM
HEK-Blue hTLR4 = assay: Activation of AP-1 in LPS-stimulated HEK-Blue hTLR4 cells assessed as increase in release of SEAP reporter protein level incubated for 18 hrs by QUANTI-blue assay; format: cell-based; conditions: Homo sapiens, filed as activator; outline: as §8
[22] = Toxicity in C57BL/6 […] assessed as local response at injection site at 10 ug observed daily for 7 days; conditions: mouse, in vivo, 168 h; dose 10 µg, time 7 day; outline: as §6
[23] = Toxicity in C57BL/6 […] assessed as effect on body weight at 10 ug measured daily for 7 days; conditions: mouse, in vivo, 168 h; dose 10 µg, time 7 day; outline: as §6
[24] = biological target: Toll-like receptor 4 (Homo sapiens) (UniProt O00206); assay: Activation of human TLR4 in IL-1beta stimulated HEK-Blue Null cells assessed as NF-kappaB activation at 0.1 to 25 uM incubated for 18 hrs by QUANTI- blue assay; format: tissue-based; conditions: dose 0.1-25 µM
Outline: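 HEK-Blue Null cells, which carry the SEAP reporter but lack LPS receptors, were given compound (0.1–25 μM) for 18 h. SEAP was read by QUANTI-Blue at OD 630 nm and normalized to 100 ng/mL human IL-1β as positive control. Results are the mean percentage of three independent experiments.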

Mus musculus [25] = assay: Immuno-adjuvant activity in C57BL/6 mouse assessed as increase in levels of anti-ova total IgG in sera at 10 ug administered subcutaneously in presence of ovalbumin and measured 21 days post immunization by ELISA; format: functional, organism-based; conditions: dose 10.0 µg, time 21.0 day; outline: as §7
Macrophage [26] = assay: Activation of TRIF dependent pathway in human THP-1 derived macrophages assessed as increase in IFNbeta mRNA expression measured 2 hrs post treatment by real-time PCR; conditions: filed as activator
Macrophage [27] = assay: Activation of TRIF dependent pathway in human THP-1 derived macrophages assessed as STAT1 phosphorylation at 10 uM pretreated with anti-IFNAR2 antibody for 1 hr followed by compound addition and measured after 3 hrs by immunoblotting analysis; conditions: filed as activator

Chain of Myeloid differentiation primary response protein MyD88 (Homo sapiens) (Q99836 whole entry): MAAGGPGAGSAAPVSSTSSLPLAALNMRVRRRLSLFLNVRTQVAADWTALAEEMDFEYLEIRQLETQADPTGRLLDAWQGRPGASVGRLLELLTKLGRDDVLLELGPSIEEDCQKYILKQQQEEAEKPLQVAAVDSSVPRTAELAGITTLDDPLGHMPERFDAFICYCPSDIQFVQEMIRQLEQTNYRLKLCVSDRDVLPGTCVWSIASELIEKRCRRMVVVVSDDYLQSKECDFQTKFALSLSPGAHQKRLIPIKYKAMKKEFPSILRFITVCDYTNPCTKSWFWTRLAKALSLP
Chain of NACHT, LRR and PYD domains-containing protein 3 (Homo sapiens) (Q96P20 whole entry, the tested form may be a part): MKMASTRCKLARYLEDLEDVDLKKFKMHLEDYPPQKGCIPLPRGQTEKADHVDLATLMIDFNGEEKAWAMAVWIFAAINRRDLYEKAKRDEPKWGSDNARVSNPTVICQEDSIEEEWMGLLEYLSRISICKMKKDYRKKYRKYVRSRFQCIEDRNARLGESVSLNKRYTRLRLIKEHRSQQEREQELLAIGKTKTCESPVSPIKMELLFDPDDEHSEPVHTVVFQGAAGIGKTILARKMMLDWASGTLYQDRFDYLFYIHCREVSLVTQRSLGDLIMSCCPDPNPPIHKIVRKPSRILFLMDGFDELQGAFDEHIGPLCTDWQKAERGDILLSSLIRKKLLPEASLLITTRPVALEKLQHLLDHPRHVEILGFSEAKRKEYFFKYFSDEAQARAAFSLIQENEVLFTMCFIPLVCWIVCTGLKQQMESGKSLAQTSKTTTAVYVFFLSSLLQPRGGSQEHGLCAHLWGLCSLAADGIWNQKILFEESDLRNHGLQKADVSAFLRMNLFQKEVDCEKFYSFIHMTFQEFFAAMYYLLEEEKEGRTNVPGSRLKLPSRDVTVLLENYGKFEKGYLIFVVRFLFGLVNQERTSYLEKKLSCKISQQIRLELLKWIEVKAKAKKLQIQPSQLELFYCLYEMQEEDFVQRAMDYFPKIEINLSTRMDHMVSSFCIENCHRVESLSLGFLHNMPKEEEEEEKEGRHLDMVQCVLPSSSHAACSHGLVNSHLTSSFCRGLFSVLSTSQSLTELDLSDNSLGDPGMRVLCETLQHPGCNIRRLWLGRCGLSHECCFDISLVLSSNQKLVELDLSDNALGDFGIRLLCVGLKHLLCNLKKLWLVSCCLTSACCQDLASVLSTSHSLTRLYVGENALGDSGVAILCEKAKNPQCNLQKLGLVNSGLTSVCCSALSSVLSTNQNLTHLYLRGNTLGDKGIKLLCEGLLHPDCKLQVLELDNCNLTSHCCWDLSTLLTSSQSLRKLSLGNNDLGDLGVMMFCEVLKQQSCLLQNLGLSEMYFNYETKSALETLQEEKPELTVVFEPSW
Chain of Toll-like receptor 4 (Homo sapiens) (O00206 whole entry): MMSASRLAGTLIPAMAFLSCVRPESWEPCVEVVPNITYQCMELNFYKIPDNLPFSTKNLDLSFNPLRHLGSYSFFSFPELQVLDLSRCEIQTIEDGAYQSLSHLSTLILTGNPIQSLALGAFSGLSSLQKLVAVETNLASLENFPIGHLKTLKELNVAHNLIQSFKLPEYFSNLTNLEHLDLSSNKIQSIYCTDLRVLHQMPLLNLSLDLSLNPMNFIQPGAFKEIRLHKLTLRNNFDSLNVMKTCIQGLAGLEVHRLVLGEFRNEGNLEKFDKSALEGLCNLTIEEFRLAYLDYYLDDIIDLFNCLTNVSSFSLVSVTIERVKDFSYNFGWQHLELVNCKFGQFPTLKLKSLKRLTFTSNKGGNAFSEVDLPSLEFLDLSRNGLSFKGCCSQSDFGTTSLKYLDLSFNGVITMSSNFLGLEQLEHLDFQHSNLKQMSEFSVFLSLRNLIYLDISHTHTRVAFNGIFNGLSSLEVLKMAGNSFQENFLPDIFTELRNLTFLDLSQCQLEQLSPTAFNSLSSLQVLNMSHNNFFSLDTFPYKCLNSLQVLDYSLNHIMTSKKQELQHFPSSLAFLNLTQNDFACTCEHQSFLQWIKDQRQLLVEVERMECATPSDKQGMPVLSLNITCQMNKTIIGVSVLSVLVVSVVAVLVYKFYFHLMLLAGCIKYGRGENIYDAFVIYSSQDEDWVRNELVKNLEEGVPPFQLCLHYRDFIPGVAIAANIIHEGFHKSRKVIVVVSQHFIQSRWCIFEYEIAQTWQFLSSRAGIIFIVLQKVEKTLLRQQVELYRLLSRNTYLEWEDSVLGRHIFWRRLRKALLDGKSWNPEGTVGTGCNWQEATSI
Chain of Toll-like receptor 2 (Homo sapiens) (O60603 whole entry): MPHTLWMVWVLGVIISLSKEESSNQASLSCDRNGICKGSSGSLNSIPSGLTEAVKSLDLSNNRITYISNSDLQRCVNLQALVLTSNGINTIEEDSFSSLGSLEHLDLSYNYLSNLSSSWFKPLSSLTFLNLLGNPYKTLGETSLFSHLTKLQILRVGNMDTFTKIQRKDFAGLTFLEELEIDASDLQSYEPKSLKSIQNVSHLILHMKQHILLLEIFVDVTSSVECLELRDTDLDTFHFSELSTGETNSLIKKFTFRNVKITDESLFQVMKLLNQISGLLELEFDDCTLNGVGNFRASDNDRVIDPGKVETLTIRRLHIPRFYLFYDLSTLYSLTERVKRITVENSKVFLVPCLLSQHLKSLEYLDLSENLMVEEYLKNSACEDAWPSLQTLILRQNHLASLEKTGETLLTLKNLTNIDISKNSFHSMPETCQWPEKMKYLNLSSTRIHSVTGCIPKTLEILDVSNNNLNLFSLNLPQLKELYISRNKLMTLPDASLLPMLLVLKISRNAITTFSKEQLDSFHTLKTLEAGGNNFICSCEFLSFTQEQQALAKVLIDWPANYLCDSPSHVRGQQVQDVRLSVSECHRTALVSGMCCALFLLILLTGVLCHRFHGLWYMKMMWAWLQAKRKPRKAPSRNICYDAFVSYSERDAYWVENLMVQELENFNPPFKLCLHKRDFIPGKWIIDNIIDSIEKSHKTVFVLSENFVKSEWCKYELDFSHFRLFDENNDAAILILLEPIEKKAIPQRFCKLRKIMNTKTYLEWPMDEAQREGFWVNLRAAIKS

CCCCCCCCCCCC(=O)N[C@H]1[C@@H](OP(=O)([O-])[O-])O[C@H](CO)[C@@H](OC(=O)CCCCCCCCCCC)[C@@H]1OC(=O)CCCCCCCCCCC.[Na+].[Na+]
5.19 10^-4/s: Kdiss [18]
active: Activity [1] | Activity [2] | inhibition (Macrophage [3]) Dose-Dependent Effect | Activity [4] | Activity (Macrophage [5]) | Activity (Macrophage [7]) | Activity [10] | Activity (Macrophage [11]) | Activity [12] | Activity (Mus musculus [15]) | Activity [16] | Activity (Macrophage [17]) | Activity [19] | Activity [20] Dose-Dependent Effect | Activity (HEK-Blue hTLR4) Dose-Dependent Effect | Activity (Mus musculus [25]) | Activity (Macrophage [26]) | Activity (Macrophage [27])
20: fold change (FC) (Macrophage [6])
29.1 RU: Rmax [8]
9.15 10^2/Ms: Ka [9]
Non-Toxic: Activity [13] | Activity [22] | Activity [23]
inactive: Activity [14] | Activity [21] | Activity [24]
